Measurements as given in ChEMBL document CHEMBL1938246, “Eudesmane-type sesquiterpene lactones inhibit multiple steps in the NF-κB signaling pathway induced by inflammatory cytokines” (Bioorg Med Chem Lett, 2012).
pIC50: −log10 of the molar value. Activity calls are given as the source filed them. The rule behind the calls is not given here.

Key:
[1] = tested on: A549; test: (§1) Inhibition of NFkappaB-mediated ICAM1 expression in IL1alpha-stimulated human A549 cells treated 1 hr before IL1alpha challenge measured after 6 hrs by ELISA; type: cell-based
Summary of the method: (§2)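 A549 cells preincubated 1 h with serial dilutions of compound, then stimulated with IL-1α (0.25 ng/mL) or TNF-α (2.5 ng/mL) for 6 h with compound still present. Cell-surface ICAM-1 (%) by cell ELISA on triplicate cultures. IC50 (µM) is the mean of at least three independent experiments.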

[2] = as §1; type: cell-based; summary of the method: as §2
[3] = tested on: A549; test: (§3) Inhibition of NFkappaB-mediated ICAM1 expression in TNFalpha-stimulated human A549 cells treated 1 hr before TNFalpha challenge measured after 6 hrs by ELISA; type: cell-based; summary of the method: as §2
[4] = as §3; type: cell-based; summary of the method: as §2
[5] = tested on: A549; test: Cytotoxicity against human A549 cells after 24 hrs by MTT assay; type: cell-based; settings: a549, 24 h
Summary of the method: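 A549 cells exposed to serial dilutions of compound for 24 h. Viability (%) by MTT assay on triplicate cultures. IC50 (µM) is the mean of four independent experiments.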

[6] = target: T1, NF-kappa-B inhibitor alpha (Homo sapiens) (UniProt P25963); test: Inhibition of TNF-alpha-induced IkappaBalpha phosphorylation in human A549 cells at 10 to 100 uM incubated for 1 hr prior to TNFalpha challenge measured after 15 mins by Western blot analysis in the presence of proteasome inhibitor MG-132; type: cell-based
T1 sequence (whole entry): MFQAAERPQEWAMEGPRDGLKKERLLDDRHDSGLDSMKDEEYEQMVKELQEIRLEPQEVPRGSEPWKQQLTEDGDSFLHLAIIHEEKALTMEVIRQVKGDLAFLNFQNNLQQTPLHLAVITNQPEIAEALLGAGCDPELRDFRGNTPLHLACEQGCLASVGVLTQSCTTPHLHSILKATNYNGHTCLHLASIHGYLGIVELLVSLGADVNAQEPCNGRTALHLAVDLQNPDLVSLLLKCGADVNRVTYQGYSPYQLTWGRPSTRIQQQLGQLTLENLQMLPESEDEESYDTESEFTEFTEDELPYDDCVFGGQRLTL
Summary of the method: (§4)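 A549 cells preincubated 1 h with or without the proteasome inhibitor MG-132 (20 µM) or with compound at various concentrations. Then stimulated 15 min with IL-1α (0.25 ng/mL) or TNF-α (2.5 ng/mL), or left unstimulated, with compound present. IκBα phosphorylation then examined.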

[7] = target: Transcription factor p65 (Homo sapiens) (UniProt Q04206); test: Inhibition of NF-kappaB p65 nuclear translocation in IL1alpha-stimulated human A549 cells at 30 to 100 uM incubated for 1 hr prior IL1alpha challenge measured after 30 mins by Western blot analysis; type: cell-based
Chain of Transcription factor p65 (Homo sapiens) (Q04206 whole entry): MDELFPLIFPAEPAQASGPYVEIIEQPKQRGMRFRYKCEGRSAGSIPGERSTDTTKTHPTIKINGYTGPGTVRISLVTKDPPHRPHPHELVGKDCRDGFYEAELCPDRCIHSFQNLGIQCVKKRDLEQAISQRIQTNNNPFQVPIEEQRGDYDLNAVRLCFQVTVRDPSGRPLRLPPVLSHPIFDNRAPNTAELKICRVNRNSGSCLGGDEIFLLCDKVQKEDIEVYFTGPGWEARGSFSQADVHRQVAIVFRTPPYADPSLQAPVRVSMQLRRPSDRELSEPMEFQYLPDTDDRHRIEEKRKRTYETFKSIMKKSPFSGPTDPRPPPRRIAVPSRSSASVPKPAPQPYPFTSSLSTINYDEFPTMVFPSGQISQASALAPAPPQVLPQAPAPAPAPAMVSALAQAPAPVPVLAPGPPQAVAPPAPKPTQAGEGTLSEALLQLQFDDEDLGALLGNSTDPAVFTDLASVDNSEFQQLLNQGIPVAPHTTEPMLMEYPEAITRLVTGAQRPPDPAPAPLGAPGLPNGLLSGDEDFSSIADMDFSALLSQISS
Summary of the method: (§5)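 A549 cells pretreated 1 h with compound at the stated concentrations, then stimulated 30 min with IL-1α (0.25 ng/mL) or TNF-α. p65 and p50 subunits then assessed for movement from cytoplasm to nucleus.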

[8] = target: T1, NF-kappa-B inhibitor alpha (Homo sapiens); test: Inhibition of IL1alpha-induced IkappaBalpha phosphorylation in human A549 cells at 10 to 100 uM incubated for 1 hr prior to IL1alpha challenge measured after 15 mins by Western blot analysis in the presence of proteasome inhibitor MG-132; type: cell-based; summary of the method: as §4
[9] = tested on: A549; test: Cytotoxicity against human A549 cells at 100 uM up to 7 hrs by MTT assay; type: cell-based; settings: a549, 7 h
[10] = tested on: A549; test: Inhibition of NFkappaB-mediated ICAM1 protein expression in IL1alpha-stimulated human A549 cells preincubated for 1 hr prior IL1alpha challenge measured after 6 hrs by Western blot analysis; type: cell-based
[11] = tested on: A549; test: Inhibition of NFkappaB-mediated ICAM1 protein expression in TNFalpha-stimulated human A549 cells preincubated for 1 hr prior TNFalpha challenge measured after 6 hrs by Western blot analysis; type: cell-based
[12] = tested on: A549; test: Inhibition of NF-kappaB p50 nuclear translocation in IL1alpha-stimulated human A549 cells at 30 to 100 uM incubated for 1 hr prior IL1alpha challenge measured after 30 mins by Western blot analysis; type: cell-based; summary of the method: as §5
[13] = tested on: A549; test: Cytotoxicity against human A549 cells at 100 uM up to 7 hrs by crystal violet staining; type: cell-based; settings: a549, 7 h
[14] = tested on: A549; test: Inhibition of TNF-alpha-induced IkappaBalpha degradation in human A549 cells at 100 uM incubated for 1 hr prior TNFalpha challenge measured after 15 mins by Western blot analysis; type: functional, cell-based
Summary of the method: (§6)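 A549 cells preincubated 1 h with compound at the stated concentrations, then given IL-1α (0.25 ng/mL) or TNF-α (2.5 ng/mL). IκBα degradation then monitored.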

[15] = target: Transcription factor p65 (Homo sapiens) (UniProt Q04206); test: Inhibition of NF-kappaB p65 nuclear translocation in TNFalpha-stimulated human A549 cells at 30 to 100 uM incubated for 1 hr prior TNFalpha challenge measured after 30 mins by Western blot analysis; type: cell-based; summary of the method: as §5
[16] = tested on: A549; test: Inhibition of NF-kappaB p50 nuclear translocation in TNFalpha-stimulated human A549 cells at 30 to 100 uM incubated for 1 hr prior TNFalpha challenge measured after 30 mins by Western blot analysis; type: cell-based; summary of the method: as §5
[17] = tested on: A549; test: Cytotoxicity against human A549 cells at 100 to 320 uM after 24 hrs by MTT assay; type: cell-based; settings: a549, 24 h
[18] = tested on: A549; test: Inhibition of IL1alpha-induced IkappaBalpha degradation in human A549 cells at 100 uM incubated for 1 hr prior IL1alpha challenge measured after 15 mins by Western blot analysis; type: functional, cell-based; summary of the method: as §6
[19] = target: T1, NF-kappa-B inhibitor alpha (Homo sapiens); test: Inhibition of IL1alpha-induced IkappaBalpha phosphorylation in human A549 cells at 100 uM incubated for 1 hr prior IL1alpha challenge measured after 15 mins by Western blot analysis in the presence of proteasome inhibitor MG-132; type: cell-based; summary of the method: as §4
[20] = Selectivity ratio of IC50 for human A549 cells to IC50 for NFkappaB-mediated ICAM1 expression in human A549 cells; type: ADME, cell-based; settings: read-out: Ratio IC50
[21] = target: T1, NF-kappa-B inhibitor alpha (Homo sapiens); test: Inhibition of TNF-alpha-induced IkappaBalpha phosphorylation in human A549 cells at 100 uM incubated for 1 hr prior TNFalpha challenge measured after 15 mins by Western blot analysis in the presence of proteasome inhibitor MG-132; type: cell-based; summary of the method: as §4
[22] = tested on: A549; test: Inhibition of NF-kappaB p50 nuclear translocation in TNFalpha-stimulated human A549 cells at 100 uM incubated for 1 hr prior TNFalpha challenge measured after 30 mins by Western blot analysis; type: cell-based; summary of the method: as §5
[23] = tested on: A549; test: Inhibition of NF-kappaB p50 nuclear translocation in IL1alpha-stimulated human A549 cells at 100 uM incubated for 1 hr prior IL1alpha challenge measured after 30 mins by Western blot analysis; type: cell-based; summary of the method: as §5
[24] = target: Transcription factor p65 (Homo sapiens) (UniProt Q04206); test: Inhibition of NF-kappaB p65 nuclear translocation in TNFalpha-stimulated human A549 cells at 100 uM incubated for 1 hr prior TNFalpha challenge measured after 30 mins by Western blot analysis; type: cell-based; summary of the method: as §5
[25] = target: Transcription factor p65 (Homo sapiens) (UniProt Q04206); test: Inhibition of NF-kappaB p65 nuclear translocation in IL1alpha-stimulated human A549 cells at 100 uM incubated for 1 hr prior IL1alpha challenge measured after 30 mins by Western blot analysis; type: cell-based; summary of the method: as §5

Compound | inhibition [1] | pIC50 [2] | inhibition [3] | pIC50 [4] | IC50 [5] [µM] | inhibition [7] | inhibition [10] | inhibition [11] | inhibition [12] | inhibition [14] | inhibition [15] | inhibition [16] | inhibition [18] | inhibition [19] | selectivity ratio [20] | inhibition [21] | other results
C[C@H]1[C@@H]2[C@H]3OC(=O)[C@@H](C)[C@@H]3CC[C@@]2(C)C=C[C@@H]1O | inactive | < 3.49 | inactive | < 3.49 | > 320 | – | – | – | – | – | – | – | – | – | – | – | –
C[C@@H]1C(=O)O[C@H]2[C@H]1CC[C@@]1(C)CCC(=O)[C@@H](C)[C@H]21 | inactive | < 3.49 | inactive | < 3.49 | > 320 | – | – | – | – | – | – | – | – | – | – | – | –
C[C@@H]1C(=O)O[C@H]2[C@H]1CC[C@@]1(C)C[C@@H](Br)C(=O)[C@@H](C)[C@H]21 | Dose-dependent effect | 5.00 | Dose-dependent effect | 5.34 | > 320 | Active | Dose-dependent effect | Dose-dependent effect | Active | inactive | Active | Active | Active | – | – | – | inhibition [6]: Active; inhibition [8]: Active; Activity [9]: Non-toxic; Activity [13]: Non-toxic; Activity [17]: Toxic
C=C1C(=O)O[C@@H]2[C@H]3[C@H](C)C(=O)[C@H](Br)C[C@]3(C)CC[C@@H]12 | Dose-dependent effect | 5.47 | Dose-dependent effect | 5.55 | 88 | Active | Dose-dependent effect | Dose-dependent effect | Active | Active | Active | Active | Active | Active | 10 | Active | –
C=C1C(=O)O[C@@H]2[C@H]3[C@H](C)C(=O)C=C[C@]3(C)CC[C@@H]12 | Dose-dependent effect | 5.00 | Dose-dependent effect | 5.37 | 120 | Active | Dose-dependent effect | Dose-dependent effect | Active | Active | Active | Active | Active | Active | 10 | Active | –
C[C@@H]1C(=O)O[C@H]2[C@H]1CC[C@@]1(C)C=CC(=O)[C@@H](C)[C@H]21 | Dose-dependent effect | 4.28 | Dose-dependent effect | 4.47 | > 320 | – | Dose-dependent effect | Dose-dependent effect | – | – | – | – | – | – | – | – | inhibition [22]: Active; inhibition [23]: Active; inhibition [24]: Active; Activity [17]: Toxic; inhibition [25]: Active
C=C1C(=O)O[C@@H]2[C@H]3[C@H](C)[C@@H](O)C=C[C@]3(C)CC[C@@H]12 | Dose-dependent effect | 4.64 | Dose-dependent effect | 5.21 | 140 | Active | Dose-dependent effect | Dose-dependent effect | Active | inactive | Active | Active | inactive | inactive | 10 | inactive | –
C=C1C(=O)O[C@@H]2[C@H]3[C@H](C)C(=O)CC[C@]3(C)CC[C@@H]12 | Dose-dependent effect | 5.21 | Dose-dependent effect | 5.37 | 110 | Active | Dose-dependent effect | Dose-dependent effect | Active | Active | Active | Active | Active | Active | 10 | Active | –
